From ChEMBL document CHEMBL3352416, “Discovery of carbohybrid-based 2-aminopyrimidine analogues as a new class of rapid-acting antimalarial agents using image-based cytological profiling assay” (J Med Chem, 2014)
Calls of active or inactive are those of the source. The calls are words filed in the database; no cut-off is given here.

How the values were obtained:
Plasmodium falciparum [1] = experiment: Antimalarial activity against Plasmodium falciparum K1 assessed as increase in schizonts parasite stage accumulation index at 10 uM treated at 42 hrs post-invasion for 24 hrs by automated image mining based cytological profiling assay; format: functional, organism-based
Summary of the method: (§1)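 Tightly synchronized cultures exposed from the 42 hpi mid-schizont point for 24 h to 10 µM final. Host cells stained with wheat germ agglutinin-AlexaFluor 488, parasite nuclei with DAPI and live-parasite mitochondria with Mitotracker Red CMXRos. Infected and viable parasitaemia and stage proportions quantified by automated image mining. Stage accumulation indices and parasitaemia reduction index derived.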

Plasmodium falciparum [2] = experiment: Antimalarial activity against tightly synchronized Plasmodium falciparum K1 assessed as parasite stage accumulation index at trophozoites stages at 10 uM treated at 18 hrs post-invasion for continuous duration of 36 hrs by automated image mining based cytological profiling assay; format: functional
Summary of the method: (§2)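 Tightly synchronized cultures exposed to 10 µM final from 6 hpi (early ring), 18 hpi (late ring) or 30 hpi (mid-trophozoite) for a continuous 36 h. Erythrocytes stained with WGA-AlexaFluor 488, parasite nuclei with DAPI, functional mitochondria with Mitotracker Red CMXRos. Stages (early rings, late rings, trophozoites, schizonts) classified by nuclear spot number and size. Viable parasitaemia and stage accumulation index obtained by automated image analysis.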

Plasmodium falciparum [3] = experiment: Antimalarial activity against tightly synchronized Plasmodium falciparum K1 assessed as parasite stage accumulation index at early ring stages at 10 uM treated at 6 hrs post-invasion for continuous duration of 36 hrs by automated image mining based cytological profiling assay; format: functional; summary of the method: as §2
Plasmodium falciparum [4] = experiment: Antimalarial activity against tightly synchronized Plasmodium falciparum W2 assessed as parasite stage accumulation index at trophozoites stages at 10 uM treated at 30 hrs post-invasion for continuous duration of 36 hrs by automated image mining based cytological profiling assay; format: functional; summary of the method: as §2
Plasmodium falciparum [5] = experiment: Antimalarial activity against tightly synchronized Plasmodium falciparum HB3 assessed as parasite stage accumulation index at schizonts stages at 10 uM treated at 18 hrs post-invasion for continuous duration of 36 hrs by automated image mining based cytological profiling assay; format: functional; summary of the method: as §2
Plasmodium falciparum [6] = experiment: Antimalarial activity against tightly synchronized Plasmodium falciparum HB3 assessed as parasite stage accumulation index at late ring stages at 10 uM treated at 6 hrs post-invasion for continuous duration of 36 hrs by automated image mining based cytological profiling assay; format: functional; summary of the method: as §2
Plasmodium falciparum [7] = experiment: Antimalarial activity against Plasmodium falciparum HB3 assessed as reduction in culture parasitaemia level at 10 uM treated at 42 hrs post-invasion for 24 hrs by automated image mining based cytological profiling assay; format: functional; summary of the method: as §1
Plasmodium falciparum [8] = experiment: Antimalarial activity against Plasmodium falciparum K1 assessed as reduction in parasite stage accumulation index at 10 uM treated at 42 hrs post-invasion for 24 hrs by automated image mining based cytological profiling assay; format: functional, organism-based; summary of the method: as §1
Plasmodium falciparum [9] = experiment: Antimalarial activity against tightly synchronized Plasmodium falciparum K1 assessed as parasite stage accumulation index at trophozoites stages at 10 uM treated at 6 hrs post-invasion for continuous duration of 36 hrs by automated image mining based cytological profiling assay; format: functional
Plasmodium falciparum [10] = experiment: Antimalarial activity against tightly synchronized Plasmodium falciparum W2 assessed as parasite stage accumulation index at trophozoites stages at 10 uM treated at 18 hrs post-invasion for continuous duration of 36 hrs by automated image mining based cytological profiling assay; format: functional
Plasmodium falciparum [11] = experiment: Antimalarial activity against tightly synchronized Plasmodium falciparum K1 assessed as parasite stage accumulation index at schizonts stages at 10 uM treated at 6 hrs post-invasion for continuous duration of 36 hrs by automated image mining based cytological profiling assay; format: functional; summary of the method: as §2
Plasmodium falciparum [12] = experiment: Antimalarial activity against tightly synchronized Plasmodium falciparum HB3 assessed as parasite stage accumulation index at late ring stages at 10 uM treated at 18 hrs post-invasion for continuous duration of 36 hrs by automated image mining based cytological profiling assay; format: functional; summary of the method: as §2
Plasmodium falciparum [13] = experiment: Antimalarial activity against Plasmodium falciparum K1 assessed as reduction in culture parasitaemia level at 10 uM treated at 42 hrs post-invasion for 24 hrs by automated image mining based cytological profiling assay; format: functional, organism-based; summary of the method: as §1
Plasmodium falciparum [14] = experiment: Antimalarial activity against tightly synchronized Plasmodium falciparum HB3 assessed as parasite stage accumulation index at trophozoites stages at 10 uM treated at 6 hrs post-invasion for continuous duration of 36 hrs by automated image mining based cytological profiling assay; format: functional; summary of the method: as §2
Plasmodium falciparum [15] = experiment: Antimalarial activity against tightly synchronized Plasmodium falciparum HB3 assessed as parasite stage accumulation index at trophozoites stages at 10 uM treated at 18 hrs post-invasion for continuous duration of 36 hrs by automated image mining based cytological profiling assay; format: functional; summary of the method: as §2
Plasmodium falciparum [16] = experiment: Antimalarial activity against tightly synchronized Plasmodium falciparum K1 assessed as parasite stage accumulation index at trophozoites stages at 10 uM treated at 30 hrs post-invasion for continuous duration of 36 hrs by automated image mining based cytological profiling assay; format: functional; summary of the method: as §2
Plasmodium falciparum [17] = experiment: Antimalarial activity against tightly synchronized Plasmodium falciparum W2 assessed as parasite stage accumulation index at schizonts stages at 10 uM treated at 18 hrs post-invasion for continuous duration of 36 hrs by automated image mining based cytological profiling assay; format: functional
Plasmodium falciparum [18] = experiment: Antimalarial activity against tightly synchronized Plasmodium falciparum K1 assessed as parasite stage accumulation index at schizonts stages at 10 uM treated at 18 hrs post-invasion for continuous duration of 36 hrs by automated image mining based cytological profiling assay; format: functional; summary of the method: as §2
Plasmodium falciparum [19] = experiment: Antimalarial activity against tightly synchronized Plasmodium falciparum W2 assessed as parasite stage accumulation index at early ring stages at 10 uM treated at 6 hrs post-invasion for continuous duration of 36 hrs by automated image mining based cytological profiling assay; format: functional; summary of the method: as §2
Plasmodium falciparum [20] = experiment: Antimalarial activity against tightly synchronized Plasmodium falciparum K1 assessed as parasite stage accumulation index at schizonts stages at 10 uM treated at 30 hrs post-invasion for continuous duration of 36 hrs by automated image mining based cytological profiling assay; format: functional; summary of the method: as §2
Plasmodium falciparum [21] = experiment: Antimalarial activity against Plasmodium falciparum HB3 assessed as increase in schizonts parasite stage accumulation index at 10 uM treated at 42 hrs post-invasion for 24 hrs by automated image mining based cytological profiling assay; format: functional; summary of the method: as §1
Plasmodium falciparum [22] = experiment: Antimalarial activity against tightly synchronized Plasmodium falciparum W2 assessed as parasite stage accumulation index at schizonts stages at 10 uM treated at 30 hrs post-invasion for continuous duration of 36 hrs by automated image mining based cytological profiling assay; format: functional
Plasmodium falciparum [23] = experiment: Antimalarial activity against tightly synchronized Plasmodium falciparum K1 assessed as parasite stage accumulation index at late ring stages at 10 uM treated at 6 hrs post-invasion for continuous duration of 36 hrs by automated image mining based cytological profiling assay; format: functional
Plasmodium falciparum [24] = experiment: Antimalarial activity against tightly synchronized Plasmodium falciparum W2 assessed as parasite stage accumulation index at late ring stages at 10 uM treated at 18 hrs post-invasion for continuous duration of 36 hrs by automated image mining based cytological profiling assay; format: functional; summary of the method: as §2
Plasmodium falciparum [25] = experiment: Antimalarial activity against Plasmodium falciparum HB3 assessed as reduction in parasite stage accumulation index at 10 uM treated at 42 hrs post-invasion for 24 hrs by automated image mining based cytological profiling assay; format: functional; summary of the method: as §1
Plasmodium falciparum [26] = experiment: Antimalarial activity against Plasmodium falciparum W2 assessed as reduction in parasite stage accumulation index at 10 uM treated at 42 hrs post-invasion for 24 hrs by automated image mining based cytological profiling assay; format: functional, organism-based; summary of the method: as §1
Plasmodium falciparum [27] = experiment: Antimalarial activity against tightly synchronized Plasmodium falciparum HB3 assessed as parasite stage accumulation index at trophozoites stages at 10 uM treated at 30 hrs post-invasion for continuous duration of 36 hrs by automated image mining based cytological profiling assay; format: functional
Plasmodium falciparum [28] = experiment: Antimalarial activity against Plasmodium falciparum W2 assessed as reduction in culture parasitaemia level at 10 uM treated at 42 hrs post-invasion for 24 hrs by automated image mining based cytological profiling assay; format: functional, organism-based; summary of the method: as §1
Plasmodium falciparum [29] = experiment: Antimalarial activity against tightly synchronized Plasmodium falciparum W2 assessed as parasite stage accumulation index at schizonts stages at 10 uM treated at 6 hrs post-invasion for continuous duration of 36 hrs by automated image mining based cytological profiling assay; format: functional; summary of the method: as §2
Plasmodium falciparum [30] = experiment: Antimalarial activity against tightly synchronized Plasmodium falciparum HB3 assessed as parasite stage accumulation index at schizonts stages at 10 uM treated at 6 hrs post-invasion for continuous duration of 36 hrs by automated image mining based cytological profiling assay; format: functional; summary of the method: as §2
Plasmodium falciparum [31] = experiment: Antimalarial activity against tightly synchronized Plasmodium falciparum K1 assessed as parasite stage accumulation index at late ring stages at 10 uM treated at 18 hrs post-invasion for continuous duration of 36 hrs by automated image mining based cytological profiling assay; format: functional; summary of the method: as §2
Plasmodium falciparum [32] = experiment: Antimalarial activity against Plasmodium falciparum W2 assessed as increase in schizonts parasite stage accumulation index at 10 uM treated at 42 hrs post-invasion for 24 hrs by automated image mining based cytological profiling assay; format: functional, organism-based; summary of the method: as §1
Plasmodium falciparum [33] = experiment: Antimalarial activity against tightly synchronized Plasmodium falciparum HB3 assessed as parasite stage accumulation index at early ring stages at 10 uM treated at 6 hrs post-invasion for continuous duration of 36 hrs by automated image mining based cytological profiling assay; format: functional
Plasmodium falciparum [34] = experiment: Antimalarial activity against tightly synchronized Plasmodium falciparum HB3 assessed as parasite stage accumulation index at schizonts stages at 10 uM treated at 30 hrs post-invasion for continuous duration of 36 hrs by automated image mining based cytological profiling assay; format: functional
Plasmodium falciparum [35] = experiment: Antimalarial activity against tightly synchronized Plasmodium falciparum W2 assessed as parasite stage accumulation index at trophozoites stages at 10 uM treated at 6 hrs post-invasion for continuous duration of 36 hrs by automated image mining based cytological profiling assay; format: functional
Plasmodium falciparum [36] = experiment: Antimalarial activity against tightly synchronized Plasmodium falciparum W2 assessed as parasite stage accumulation index at late ring stages at 10 uM treated at 6 hrs post-invasion for continuous duration of 36 hrs by automated image mining based cytological profiling assay; format: functional
[37] = Cytotoxicity against human HepG2 cells after 48 hrs by resazurin based assay; format: cell-based
Summary of the method: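 Cells grown in DMEM with 10% FBS and 1% antibiotic-antimycotic at 37 °C, 5% CO2. Viability read by resazurin reduction. CC50 derived; amphotericin B used as positive cytotoxicity control.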

CC(=O)N[C@@H]1[C@@H](O)[C@H](O)[C@@H](CO)O[C@H]1O [N-ACETYLGLUCOSAMINE]
inhibition (Plasmodium falciparum [1]): inactive
Activity (Plasmodium falciparum [2]): 1.18
Activity (Plasmodium falciparum [3]): 1.33
Activity (Plasmodium falciparum [4]): 0.34
Activity (Plasmodium falciparum [5]): 0.51
Activity (Plasmodium falciparum [6]): 2.14
inhibition (Plasmodium falciparum [7]): Active
inhibition (Plasmodium falciparum [8]): Active
Activity (Plasmodium falciparum [9]): 0.8
Activity (Plasmodium falciparum [10]): 1.12
Activity (Plasmodium falciparum [11]): 0.66
Activity (Plasmodium falciparum [12]): 1
inhibition (Plasmodium falciparum [13]): Active
Activity (Plasmodium falciparum [14]): 0.78
Activity (Plasmodium falciparum [15]): 1.06
Activity (Plasmodium falciparum [16]): 0.96
Activity (Plasmodium falciparum [17]): 1.08
Activity (Plasmodium falciparum [18]): 0.64
Activity (Plasmodium falciparum [19]): 1.52
Activity (Plasmodium falciparum [20]): 1.04
inhibition (Plasmodium falciparum [21]): inactive
Activity (Plasmodium falciparum [22]): 1.4
Activity (Plasmodium falciparum [23]): 1.32
Activity (Plasmodium falciparum [24]): 0.83
inhibition (Plasmodium falciparum [25]): Active
inhibition (Plasmodium falciparum [26]): Active
Activity (Plasmodium falciparum [27]): 0.87
inhibition (Plasmodium falciparum [28]): Active
Activity (Plasmodium falciparum [29]): 0.54
Activity (Plasmodium falciparum [30]): 0.29
Activity (Plasmodium falciparum [31]): 0.86
inhibition (Plasmodium falciparum [32]): inactive
Activity (Plasmodium falciparum [33]): 1.4
Activity (Plasmodium falciparum [34]): 0.7
Activity (Plasmodium falciparum [35]): 0.92
Activity (Plasmodium falciparum [36]): 0.88

C[C@@H]1[C@H](O)[C@@H](C)/C=C/C=C/C=C/C=C/C=C/C=C/C=C/[C@H](O[C@@H]2O[C@H](C)[C@@H](O)[C@H](N)[C@@H]2O)C[C@@H]2O[C@](O)(C[C@@H](O)C[C@@H](O)[C@H](O)CC[C@@H](O)C[C@@H](O)CC(=O)O[C@H]1C)C[C@H](O)[C@H]2C(=O)O [AMPHOTERICIN B]
CC50 at 48 h [37]: 40 µM
